Data as given in ChEMBL document CHEMBL2396515, “Quercetin-POC conjugates: Differential stability and bioactivity profiles between breast cancer (MCF-7) and colorectal carcinoma (HCT116) cell lines” (Bioorg Med Chem, 2013).
Active and inactive are the calls of the source. No cut-off for these calls is given here.

Experiments:
HCT-116 [1] = test: Drug metabolism in human HCT116 cells assessed as quercetin level at 30 uM after 1 hr by HPLC analysis; type: ADME, cell-based; conditions: hct-116, 1 h
How it was run: (§1)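 MCF-7 or HCT116 cells were seeded at 2×10^5 per well and grown 24 h at 37 °C, 5% CO2, then given 30 µM conjugate. At 1, 3, 6 and 12 h cells were PBS-washed, trypsinized, sonicated and filtered. Lysates were run on C18 HPLC (UV 340 nm). Each species is reported as a percentage of integrated peak area; peaks were identified by MALDI-TOF MS.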

[2] = Metabolic stability in human HCT116 cells assessed as compound remaining at 30 uM after 12 hrs by HPLC analysis; type: ADME, cell-based, HCT-116; conditions: read-out: Stability; how it was run: as §1
[3] = Metabolic stability in human HCT116 cells assessed as compound remaining at 30 uM after 6 hrs by HPLC analysis; type: ADME, cell-based, HCT-116; conditions: read-out: Stability; how it was run: as §1
[4] = Metabolic stability in human HCT116 cells assessed as compound remaining at 30 uM after 3 hrs by HPLC analysis; type: ADME, cell-based, HCT-116; conditions: read-out: Stability; how it was run: as §1
[5] = Metabolic stability in human HCT116 cells assessed as compound remaining at 30 uM after 1 hr by HPLC analysis; type: ADME, cell-based, HCT-116; conditions: read-out: Stability; how it was run: as §1
[6] = Metabolic stability in human MCF7 cells assessed as compound remaining at 30 uM after 3 hrs by HPLC analysis; type: ADME, cell-based; conditions: read-out: Stability; how it was run: as §1
[7] = Metabolic stability in human MCF7 cells assessed as compound remaining at 30 uM after 6 hrs by HPLC analysis; type: ADME, cell-based; conditions: read-out: Stability; how it was run: as §1
[8] = Metabolic stability in human MCF7 cells assessed as compound remaining at 30 uM after 1 hr by HPLC analysis; type: ADME, cell-based; conditions: read-out: Stability; how it was run: as §1
[9] = Solubility of the compound in DMEM cell-free cell culture medium up to 100 uM; type: physicochemical
How it was run: (§2)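 DMSO stocks ([…]–10 mM) were serially diluted into PBS pH 7.4 or DMEM with 10% FBS to final 0.5, 5, 25, 50, 100, 200 µM (2% DMSO) and 300 µM (3% DMSO). Solubility was judged by forward light scattering in a laser nephelometer.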

[10] = Chemical stability of the compound in DMEM cell-free cell culture medium at 50 uM after 24 to 54 hrs by HPLC analysis; type: physicochemical
How it was run: (§3)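 Conjugates diluted from a 10 mM DMSO stock to 50 µM final in cell-free culture medium (DMEM with 10% FBS), held at 37 °C. Samples were taken at 0, 1, 3, 6, 12, 24, 48 and 96 h, vortexed, and run on C18 reverse-phase HPLC with an acetonitrile/0.1% formic acid gradient at 1 mL/min, detected by UV at 340 nm.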

[11] = Solubility of the compound in PBS buffer at 0.5 to 300 uM; type: physicochemical; how it was run: as §2
[12] = Half life of the compound in DMEM cell-free cell culture medium at 50 uM by HPLC analysis; type: physicochemical; how it was run: as §3
[13] = Half life of the compound in PBS buffer at pH 7.4 at 50 uM by HPLC analysis; type: physicochemical
How it was run: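 Compound at 50 µM in PBS pH 7.4, incubated at 37 °C. Aliquots were drawn at 0, 1, 3, 6, 12, 24, 48 and 96 h and analysed by C18 reverse-phase HPLC with an acetonitrile/0.1% formic acid gradient, detected by UV at 340 nm.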

[14] = Solubility of the compound in PBS buffer at 300 uM; type: physicochemical; how it was run: as §2
HCT-116 [15] = test: Cytotoxicity against human HCT116 cells at 1 to 100 uM after 12 hrs by MTT assay; type: functional, cell-based
How it was run: (§4)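 MCF-7 or HCT116 cells were seeded at 5×10^3 per well in DMEM with 10% FBS and grown 1 day at 37 °C, 5% CO2. Compounds in 1% DMSO were added at 1, 5, 10, 50, 100 or 250 µM. Viability was read by MTT after 12 h; each assay was done three times.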

MCF7 [16] = test: Drug metabolism in human MCF7 cells assessed as quercetin level at 30 uM after 12 hrs by HPLC analysis; type: ADME, cell-based; conditions: mcf7, 12 h; how it was run: as §1
MCF7 [17] = test: Cytotoxicity against human MCF7 cells at 1 to 100 uM after 12 hrs by MTT assay; type: functional, cell-based; how it was run: as §4
MCF7 [18] = test: Metabolic stability in human MCF7 cells assessed as compound remaining at 30 uM after 12 hrs by HPLC analysis; type: ADME, cell-based; conditions: mcf7, 12 h; how it was run: as §1
HCT-116 [19] = test: Drug metabolism in human HCT116 cells assessed as quercetin sulfate level at 30 uM after 12 hrs by HPLC analysis; type: ADME, cell-based; conditions: hct-116, 12 h; how it was run: as §1
HCT-116 [20] = test: Drug metabolism in human HCT116 cells assessed as quercetin sulfate level at 30 uM after 6 hrs by HPLC analysis; type: ADME, cell-based; conditions: hct-116, 6 h; how it was run: as §1
HCT-116 [21] = test: Drug metabolism in human HCT116 cells assessed as quercetin sulfate level at 30 uM after 3 hrs by HPLC analysis; type: ADME, cell-based; conditions: hct-116, 3 h; how it was run: as §1
HCT-116 [22] = test: Drug metabolism in human HCT116 cells assessed as quercetin sulfate level at 30 uM after 1 hr by HPLC analysis; type: ADME, cell-based; conditions: hct-116, 1 h; how it was run: as §1
MCF7 [23] = test: Drug metabolism in human MCF7 cells assessed as quercetin sulfate level at 30 uM after 12 hrs by HPLC analysis; type: ADME, cell-based; conditions: mcf7, 12 h; how it was run: as §1
MCF7 [24] = test: Drug metabolism in human MCF7 cells assessed as quercetin sulfate level at 30 uM after 1 hr by HPLC analysis; type: ADME, cell-based; conditions: mcf7, 1 h; how it was run: as §1
HCT-116 [25] = test: Drug metabolism in human HCT116 cells assessed as quercetin-glucuronide level at 30 uM after 12 hrs by HPLC analysis; type: ADME, cell-based; conditions: hct-116, 12 h; how it was run: as §1
HCT-116 [26] = test: Drug metabolism in human HCT116 cells assessed as quercetin-glucuronide level at 30 uM after 6 hrs by HPLC analysis; type: ADME, cell-based; conditions: hct-116, 6 h; how it was run: as §1
HCT-116 [27] = test: Drug metabolism in human HCT116 cells assessed as quercetin-glucuronide level at 30 uM after 3 hrs by HPLC analysis; type: ADME, cell-based; conditions: hct-116, 3 h; how it was run: as §1
HCT-116 [28] = test: Drug metabolism in human HCT116 cells assessed as quercetin-glucuronide level at 30 uM after 1 hr by HPLC analysis; type: ADME, cell-based; conditions: hct-116, 1 h; how it was run: as §1
MCF7 [29] = test: Drug metabolism in human MCF7 cells assessed as quercetin-glucuronide level at 30 uM after 12 hrs by HPLC analysis; type: ADME, cell-based; conditions: mcf7, 12 h; how it was run: as §1
MCF7 [30] = test: Drug metabolism in human MCF7 cells assessed as quercetin-glucuronide level at 30 uM after 1 hr by HPLC analysis; type: ADME, cell-based; conditions: mcf7, 1 h; how it was run: as §1
HCT-116 [31] = test: Drug metabolism in human HCT116 cells assessed as quercetin level at 30 uM after 6 hrs by HPLC analysis; type: ADME, cell-based; conditions: hct-116, 6 h; how it was run: as §1
HCT-116 [32] = test: Drug metabolism in human HCT116 cells assessed as quercetin level at 30 uM after 12 hrs by HPLC analysis; type: ADME, cell-based; conditions: hct-116, 12 h; how it was run: as §1
HCT-116 [33] = test: Drug metabolism in human HCT116 cells assessed as quercetin level at 30 uM after 3 hrs by HPLC analysis; type: ADME, cell-based; conditions: hct-116, 3 h; how it was run: as §1

**Q.** With `CC(C)OC(=O)OCOc1c(-c2ccc(O)c(O)c2)oc2cc(O)cc(O)c2c1=O` as the compound, how does the Stability (HCT-116 [1]) read?
**A.** Stable

**Q.** What about the remaining at 12 h, 30 µM [2] of the same compound?
**A.** 65%

**Q.** What about the remaining at 6 h, 30 µM [3] of the same compound?
**A.** 71%

**Q.** What about the remaining at 3 h, 30 µM [4] of the same compound?
**A.** 76%

**Q.** What about the remaining at 1 h, 30 µM [5] of the same compound?
**A.** 80%

**Q.** And the remaining at 3 h, 30 µM [6]?
**A.** 49%

**Q.** What about the remaining at 6 h, 30 µM [7] of the same compound?
**A.** 4%

**Q.** What about the remaining at 1 h, 30 µM [8] of the same compound?
**A.** 92%

**Q.** What about the solubility [9] of the same compound?
**A.** soluble

**Q.** And the Stability [10]?
**A.** Stable

**Q.** What about the solubility [11] of the same compound?
**A.** soluble

**Q.** And the half-life at 50 µM [12]?
**A.** 54 h

**Q.** What about the half-life at 50 µM [13] of the same compound?
**A.** > 96 h

**Q.** What about the solubility [14] of the same compound?
**A.** soluble

**Q.** And the Activity (HCT-116 [15])?
**A.** inactive

**Q.** And the Stability (MCF7 [16])?
**A.** Stable

**Q.** What about the Activity (MCF7 [17]) of the same compound?
**A.** Active

**Q.** What about the Stability (MCF7 [18]) of the same compound?
**A.** Stable

**Q.** What about the Stability (HCT-116 [19]) of the same compound?
**A.** Stable

**Q.** What about the Stability (HCT-116 [20]) of the same compound?
**A.** Stable

**Q.** What about the Stability (HCT-116 [21]) of the same compound?
**A.** Stable

**Q.** And the Stability (HCT-116 [22])?
**A.** Stable

**Q.** What about the Stability (MCF7 [23]) of the same compound?
**A.** Stable

**Q.** What about the Stability (MCF7 [24]) of the same compound?
**A.** Stable

**Q.** What about the Stability (HCT-116 [25]) of the same compound?
**A.** Stable

**Q.** And the Stability (HCT-116 [26])?
**A.** Stable

**Q.** And the Stability (HCT-116 [27])?
**A.** Stable

**Q.** And the Stability (HCT-116 [28])?
**A.** Stable

**Q.** What about the Stability (MCF7 [29]) of the same compound?
**A.** Stable

**Q.** And the Stability (MCF7 [30])?
**A.** Stable

**Q.** And the Stability (HCT-116 [31])?
**A.** Stable

**Q.** And the Stability (HCT-116 [32])?
**A.** Stable

**Q.** What about the Stability (HCT-116 [33]) of the same compound?
**A.** Stable

**Q.** Which half-life at 50 µM [12] does the source give for `O=c1c(O)c(-c2ccc(O)c(O)c2)oc2cc(O)cc(O)c12` [QUERCETIN] here?
**A.** < 0.5 h

**Q.** What about the half-life at 50 µM [13] of the same compound?
**A.** 10 h

**Q.** And the Activity (HCT-116 [15])?
**A.** Active

**Q.** And the Activity (MCF7 [17])?
**A.** Active
